Assay results published in ChEMBL document CHEMBL1140297, “Discovery of novel and potent small-molecule inhibitors of NO and cytokine production as antisepsis agents: synthesis and biological activity of alkyl 6-(N-substituted sulfamoyl)cyclohex-1-ene-1-carboxylate” (J Med Chem, 2005).
Activity calls are given as the source filed them. The calls are words filed in the database; no cut-off is given here.

Tests used:
RAW264.7 [1] = experiment: Inhibition of LPS-induced nitric oxide production in mouse RAW264.7 cells; type: functional, cell-based
How it was run: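 RAW264.7 macrophages were plated at 1 × 10⁵ cells/well and cultured overnight. Cells were exposed to 10 ng/mL LPS with graded compound concentrations for 20 h at 37 °C, 5% CO₂, in phenol red-free RPMI1640 containing 1% heat-inactivated FBS. Supernatant nitrite was read fluorometrically with DAN followed by NaOH (ex 355/em 460 nm). IC50 is the concentration halving NO versus control; mean ± SD of two or three experiments.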

RAW264.7 [2] = experiment: Inhibition of LPS-induced IL6 production in mouse RAW264.7 cells by ELISA; type: functional, cell-based
How it was run: (§1)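 RAW264.7 cells (grown in RPMI1640 with 10% heat-inactivated FBS) were seeded at 1 × 10⁵ cells/well and left overnight. They were then stimulated with 10 ng/mL LPS (E. coli O111:B4) plus a range of compound concentrations for 20 h at 37 °C in phenol red-free RPMI1640 with 1% FBS. TNF-α and IL-6 in the supernatant were measured by ELISA.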

Mus musculus [3] = experiment: Suppression of serum nitric oxide level in LPS-challenged BALB/c mouse endotoxin shock model at 0.1 to 3 mg/kg, iv; type: functional, organism-based
How it was run: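 Female BALB/c mice were dosed iv at 0.1–3 mg/kg (10% glucuronylglucosyl-β-cyclodextrin vehicle) 1 h before LPS 7 mg/kg ip. Serum was taken at 6 h. Nitrate was reduced to nitrite with Aspergillus nitrate reductase and β-NADPH for 20 min, then read with DAN/HCl and NaOH fluorescence (ex 355/em 460 nm) against a sodium nitrite standard curve. n = 8 mice; means ± SE.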

Mus musculus [4] = experiment: Survival of LPS-challenged intravenously dosed BALB/c mouse endotoxin shock model; type: functional; settings: iv
How it was run: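 Female BALB/c mice (6-week-old, 15-21 g), acclimated at least one week. Compound dissolved in 10% (w/v) glucuronylglucosyl-β-cyclodextrin sodium salt, given iv at 0.3-3 mg/kg 1 h before lethal LPS (E. coli O111:B4, 7 mg/kg ip, in saline). Survival recorded for 7 days; 10 mice per group; Tarone's test with simple closed step-down method vs vehicle; ED50 as minimum effective dose.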

Mus musculus [5] = experiment: Suppression of serum TNF-alpha level in LPS-challenged BALB/c mouse endotoxin shock model at 0.1 to 3 mg/kg, iv; type: functional, organism-based
How it was run: (§2)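 Female BALB/c mice (6-week-old) received compound iv at 0.1–3 mg/kg in 10% glucuronylglucosyl-β-cyclodextrin, 1 h before LPS 7 mg/kg ip. Serum was collected at 1 h for TNF-α, 2 h for IL-6 and 6 h for IL-1β, then assayed by ELISA. n = 8 mice; means ± SE; one-tailed Williams or Shirley-Williams test versus vehicle.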

RAW264.7 [6] = experiment: Inhibition of LPS-induced TNFalpha production in mouse RAW264.7 cells by ELISA; type: functional, cell-based; how it was run: as §1
Mus musculus [7] = experiment: Suppression of serum IL6 level in LPS-challenged BALB/c mouse endotoxin shock model at 0.1 to 3 mg/kg, iv; type: functional, organism-based; how it was run: as §2
Mus musculus [8] = experiment: Survival of LPS-challenged BALB/c mouse endotoxin shock model at 3 mg/kg, iv; type: functional, organism-based; design: dose 3 mg/kg
How it was run: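 Female BALB/c mice (6-week-old, acclimated at least 1 week) were given compound iv in 10% glucuronylglucosyl-β-cyclodextrin 1 h before a lethal LPS challenge (7 mg/kg ip). Survival was recorded for 7 days, with 10 mice per group. Survival was analysed by Tarone's test with a closed step-down method versus vehicle.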

Mus musculus [9] = experiment: Suppression of serum IL1-beta level in LPS-challenged BALB/c mouse endotoxin shock model at 0.1 to 3 mg/kg, iv; type: functional, organism-based; how it was run: as §2

**Q.** Which IC50 (RAW264.7 [1]) does the source give for `CCOC(=O)C1=C(S(=O)(=O)Nc2ccc(F)cc2)CCCC1` here?
**A.** 1400 nM

**Q.** With `CCOC(=O)C1=CCCC[C@H]1S(=O)(=O)Nc1ccc(F)cc1Cl` [RESATORVID] as the compound, how does the IC50 (RAW264.7 [2]) read?
**A.** 1.3 nM

**Q.** And the Activity (Mus musculus [3])?
**A.** Active

**Q.** And the ED50 (Mus musculus [4])?
**A.** 0.3 mg/kg

**Q.** And the Activity (Mus musculus [5])?
**A.** Active

**Q.** And the IC50 (RAW264.7 [6])?
**A.** 1.9 nM

**Q.** And the Activity (Mus musculus [7])?
**A.** Active

**Q.** And the Activity (Mus musculus [8])?
**A.** Active

**Q.** And the IC50 (RAW264.7 [1])?
**A.** 1.8 nM

**Q.** And the Activity (Mus musculus [9])?
**A.** Active

**Q.** For `CCOC(=O)C1=CCCCC1S(=O)(=O)Nc1cccc(Cl)c1` (stereo unspecified), which IC50 (RAW264.7 [1]) is on record?
**A.** 66 nM

**Q.** `CCOC(=O)C1=CCCCC1S(=O)(=O)Nc1ccccc1C(=O)OC` (stereo unspecified) was tested. Which IC50 (RAW264.7 [1]) did it give?
**A.** 1100 nM

**Q.** `CC(C)COC(=O)C1=CCCCC1S(=O)(=O)Nc1ccc(F)cc1F` (stereo unspecified) was tested. Which IC50 (RAW264.7 [1]) did it give?
**A.** 49 nM

**Q.** For `CCOC(=O)C1=CCCCC1S(=O)(=O)Nc1ccc(C#N)cc1Cl` (stereo unspecified), which IC50 (RAW264.7 [1]) is on record?
**A.** 1600 nM

**Q.** Which IC50 (RAW264.7 [1]) does the source give for `CCCOC(=O)C1=CCCCC1S(=O)(=O)Nc1ccc(F)cc1F` (stereo unspecified) here?
**A.** 29 nM

**Q.** For `CCOC(=O)C1=CCCCC1S(=O)(=O)Nc1nccs1` (stereo unspecified), which IC50 (RAW264.7 [1]) is on record?
**A.** > 10000 nM

**Q.** Which IC50 (RAW264.7 [1]) does the source give for `CCOC(=O)C1=CCCCCC1S(=O)(=O)Nc1ccc(F)cc1Cl` (stereo unspecified) here?
**A.** 240 nM

**Q.** With `CCOC(=O)C1=CCCC[C@@H]1S(=O)(=O)Nc1ccc(F)cc1Cl` as the compound, how does the IC50 (RAW264.7 [2]) read?
**A.** 480 nM

**Q.** And the IC50 (RAW264.7 [6])?
**A.** 740 nM

**Q.** And the IC50 (RAW264.7 [1])?
**A.** 640 nM

**Q.** With `CCOC(=O)C1=CCCCC1S(=O)(=O)Nc1c(F)cccc1F` (stereo unspecified) as the compound, how does the IC50 (RAW264.7 [1]) read?
**A.** 160 nM

**Q.** For `CCOC(=O)C1=C(S(=O)(=O)Nc2ccc(Cl)cc2F)CCCC1`, which IC50 (RAW264.7 [1]) is on record?
**A.** 1700 nM

**Q.** `CCOC(=O)C1=CCCCC1S(=O)(=O)Nc1ccc(Cl)cc1` (stereo unspecified) was tested. Which IC50 (RAW264.7 [1]) did it give?
**A.** 400 nM

**Q.** `CCOC(=O)C1=CCCCC1S(=O)(=O)Nc1cccc(F)c1` (stereo unspecified) was tested. Which IC50 (RAW264.7 [1]) did it give?
**A.** 150 nM

**Q.** `CCOC(=O)C1=CCCCC1S(=O)(=O)Nc1ccccc1F` (stereo unspecified) was tested. Which IC50 (RAW264.7 [1]) did it give?
**A.** 75 nM

**Q.** How did the IC50 (RAW264.7 [1]) turn out when `CCOC(=O)C1=CCCCC1S(=O)(=O)Nc1cc(F)c(F)cc1F` (stereo unspecified) was run?
**A.** 30 nM

**Q.** Which IC50 (RAW264.7 [1]) does the source give for `CCOC(=O)C1=CCCC1S(=O)(=O)Nc1ccc(F)cc1Cl` (stereo unspecified) here?
**A.** 110 nM

**Q.** Which IC50 (RAW264.7 [1]) does the source give for `CCOC(=O)C1=CCCCC1S(=O)(=O)Nc1ccc(F)cc1F` (stereo unspecified) here?
**A.** 16 nM

**Q.** Which IC50 (RAW264.7 [1]) does the source give for `COC(=O)C1=CCCCC1S(=O)(=O)Nc1ccc(F)cc1F` (stereo unspecified) here?
**A.** 57 nM

**Q.** Which IC50 (RAW264.7 [1]) does the source give for `O=C(OCCO)C1=CCCCC1S(=O)(=O)Nc1ccc(F)cc1F` (stereo unspecified) here?
**A.** 330 nM

**Q.** With `C/C=C(\C(=O)OCC)C(CCC)S(=O)(=O)Nc1ccc(F)cc1Cl` (stereo unspecified) as the compound, how does the IC50 (RAW264.7 [1]) read?
**A.** 2600 nM

**Q.** `CCOC(=O)C1=CCCCC1S(=O)(=O)Nc1ccc(Cl)cc1F` (stereo unspecified) was tested. Which IC50 (RAW264.7 [2]) did it give?
**A.** 170 nM

**Q.** And the IC50 (RAW264.7 [6])?
**A.** 230 nM

**Q.** What about the IC50 (RAW264.7 [1]) of the same compound?
**A.** 160 nM

**Q.** With `CCOC(=O)C1=C(S(=O)(=O)Nc2ccccc2)CCCC1` as the compound, how does the IC50 (RAW264.7 [1]) read?
**A.** > 8200 nM

**Q.** `CCOC(=O)C1=CCCCC1S(=O)(=O)Nc1cccc(F)c1F` (stereo unspecified) was tested. Which IC50 (RAW264.7 [1]) did it give?
**A.** 140 nM

**Q.** `CCOC(=O)C1=CCCCC1S(=O)(=O)Nc1ccc(Cl)cc1Cl` (stereo unspecified) was tested. Which IC50 (RAW264.7 [1]) did it give?
**A.** 20 nM

**Q.** `CCOC(=O)C1=CCCCC1S(=O)(=O)Nc1nncs1` (stereo unspecified) was tested. Which IC50 (RAW264.7 [1]) did it give?
**A.** > 10000 nM

**Q.** `CCOC(=O)c1ccccc1S(=O)(=O)Nc1ccc(F)cc1Cl` was tested. Which IC50 (RAW264.7 [1]) did it give?
**A.** > 10000 nM

**Q.** How did the IC50 (RAW264.7 [1]) turn out when `CCOC(=O)C1=CCCCC1S(=O)(=O)Nc1ccccc1Cl` (stereo unspecified) was run?
**A.** 12 nM

**Q.** For `CCOC(=O)C1=CCCCC1S(=O)(=O)Nc1ccccc1` (stereo unspecified), which IC50 (RAW264.7 [1]) is on record?
**A.** 260 nM

**Q.** Which IC50 (RAW264.7 [1]) does the source give for `CCOC(=O)C1=CCCCC1S(=O)(=O)N(C)c1ccc(Cl)cc1F` (stereo unspecified) here?
**A.** 230 nM

**Q.** With `CCCCOC(=O)C1=CCCCC1S(=O)(=O)Nc1ccc(F)cc1F` (stereo unspecified) as the compound, how does the IC50 (RAW264.7 [1]) read?
**A.** 140 nM

**Q.** How did the IC50 (RAW264.7 [1]) turn out when `CC(C)OC(=O)C1=CCCCC1S(=O)(=O)Nc1ccc(F)cc1F` (stereo unspecified) was run?
**A.** 110 nM

**Q.** How did the IC50 (RAW264.7 [1]) turn out when `CCOC(=O)C1=CCCCC1S(=O)(=O)Nc1ccc(F)cc1` (stereo unspecified) was run?
**A.** 110 nM

**Q.** How did the IC50 (RAW264.7 [1]) turn out when `CCOC(=O)C1=CCCCC1S(=O)(=O)Nc1ccc(C)cc1Cl` (stereo unspecified) was run?
**A.** 41 nM

**Q.** `O=C1C2=C(CCCC2)S(=O)(=O)N1c1ccc(F)cc1` was tested. Which IC50 (RAW264.7 [1]) did it give?
**A.** 4100 nM

**Q.** Which results are given for `CCOC(=O)C1=CCCCC1S(=O)(=O)Nc1ccc(F)cc1Cl` (stereo unspecified)?
**A.** IC50 (RAW264.7 [2]): 2.5 nM; IC50 (RAW264.7 [6]): 3.4 nM; IC50 (RAW264.7 [1]): 3.2 nM

**Q.** How did the IC50 (RAW264.7 [1]) turn out when `CCOC(=O)C1=CCCCC1S(=O)(=O)Nc1ccccc1CC` (stereo unspecified) was run?
**A.** 130 nM
